Measurements taken from ChEMBL document CHEMBL1128238, “Synthesis and structure-activity relationships of dequalinium analogues as K+ channel blockers. Investigations on the role of the charged heterocycle” (J Med Chem, 1995).

Key:
[1] = species: Rattus norvegicus; experiment: Ratio of the concentrations of the test compound and dequalinium that cause 50% inhibition, as determined in the same experiment was reported. (number of neurons tested, n=3).; assay type: functional
Procedure, shortened: (§1)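 AHP inhibition recorded in cultured rat sympathetic neurones. Each compound was applied at two to four concentrations on at least three cells, generally not above 10–30 μM.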

[2] = species: Rattus norvegicus; experiment: Ability to inhibit after-hyperpolarization (AHP) in cultured rat sympathetic neurons. (number of neurons tested, n=3).; assay type: functional; settings: Sympathetic neuron
Procedure, shortened: (§2)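 SK(Ca) block judged from inhibition of the after-hyperpolarization in cultured rat sympathetic neurones. Each compound was tested at two to four concentrations on at least three cells. Test concentrations above 10–30 μM were generally avoided. The time course of block onset was also noted.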

[3] = species: Rattus norvegicus; experiment: Ratio of the concentrations of the test compound and dequalinium that cause 50% inhibition, as determined in the same experiment was reported. (number of neurons tested, n=5).; assay type: functional; procedure, shortened: as §1
[4] = species: Rattus norvegicus; experiment: Ability to inhibit after-hyperpolarization (AHP) in cultured rat sympathetic neurons. (number of neurons tested, n=5).; assay type: functional; settings: Sympathetic neuron; procedure, shortened: as §2
[5] = species: Rattus norvegicus; experiment: Ratio of the concentrations of the test compound and dequalinium that cause 50% inhibition, as determined in the same experiment was reported. (number of neurons tested, n=4).; assay type: functional; procedure, shortened: as §1
[6] = species: Rattus norvegicus; experiment: Ability to inhibit after-hyperpolarization (AHP) in cultured rat sympathetic neurons. (number of neurons tested, n=4).; assay type: functional; settings: Sympathetic neuron; procedure, shortened: as §2
[7] = species: Rattus norvegicus; experiment: Ratio of the concentrations of the test compound and dequalinium that cause 50% inhibition, as determined in the same experiment was reported. (number of neurons tested, n=7).; assay type: functional
Procedure, shortened: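 AHP inhibition in cultured rat sympathetic neurones, with each compound at two to four concentrations on at least three cells. The equieffective molar ratio is the test compound's 50%-inhibitory concentration divided by that of dequalinium, both determined in the same experiment.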

[8] = species: Rattus norvegicus; experiment: Ability to inhibit after-hyperpolarization (AHP) in cultured rat sympathetic neurons. (number of neurons tested, n=7).; assay type: functional; settings: Sympathetic neuron
Procedure, shortened: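 SK(Ca) block measured as inhibition of the after-hyperpolarization in cultured rat sympathetic neurones. Each compound was tested at two to four concentrations on at least three cells, generally not above 10–30 μM. Onset of block was also timed. The 50%-inhibitory concentration was determined.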

[9] = species: Rattus norvegicus; experiment: Ratio of the concentrations of the test compound and dequalinium that cause 50% inhibition, as determined in the same experiment was reported. (number of neurons tested, n=6).; assay type: functional; procedure, shortened: as §1
[10] = species: Rattus norvegicus; experiment: Ability to inhibit after-hyperpolarization (AHP) in cultured rat sympathetic neurons. (number of neurons tested, n=6).; assay type: functional; settings: Sympathetic neuron; procedure, shortened: as §2
[11] = species: Rattus norvegicus; experiment: Ratio of the concentrations of the test compound and dequalinium that cause 50% inhibition, as determined in the same experiment was reported. (number of neurons tested, n=18).; assay type: functional; procedure, shortened: as §1
[12] = species: Rattus norvegicus; experiment: Ability to inhibit after-hyperpolarization (AHP) in cultured rat sympathetic neurons. (number of neurons tested, n=18).; assay type: functional; settings: Sympathetic neuron; procedure, shortened: as §2
[13] = species: Rattus norvegicus; experiment: cells; settings: Sympathetic neuron

## Nc1ccnc(NCCCCCCCCCCNc2cc(N)ccn2)c1
[1]
  EMR: 5
[2]
  IC50: 5.5 µM

## Nc1c2c([n+](CCCCCCCCCC[n+]3c4c(c(N)c5ccccc53)CCCC4)c3ccccc13)CCCC2
[3]
  EMR: 0.9
[4]
  IC50: 1 µM

## Cc1n(C)c2ccccc2[n+]1CCCCCCCCCC[n+]1c(C)n(C)c2ccccc21.O.O.[Cl-].[Cl-]
[5]
  EMR: >10
[6]
  IC50: > 10 µM

## Nc1cc[n+](CCCC#CC#CCCC[n+]2ccc(N)cc2)cc1.O.O.[Cl-].[Cl-]
[5]
  EMR: 4.7

## C[n+]1cccnc1NCCCCCCCCCCNc1nccc[n+]1C
[3]
  EMR: >10
[4]
  IC50: > 10 µM

## Nc1cc[n+](CCCCCCCCCC[n+]2ccc(N)cc2)cc1
[7]
  EMR: 33
[8]
  IC50: 35 µM

## O=[N+]([O-])c1cc[n+]([O-])c(NCCCCCCCCCCNc2cc([N+](=O)[O-])cc[n+]2[O-])c1
[5]
  EMR: >30
[6]
  IC50: > 30 µM

## CCCCCCCCCC[n+]1c(C)cc(N)c2ccccc21
[1]
  EMR: 4.7
[2]
  IC50: 5.5 µM

## Brc1c[n+](CCCCCCCCCC[n+]2cc(Br)c3ccccc3c2)cc2ccccc12
[3]
  EMR: 7.6
[4]
  IC50: 4.7 µM

## c1ccc2c[n+](CCCCCCCCCC[n+]3ccc4ccccc4c3)ccc2c1
[3]
  EMR: 80
[4]
  IC50: 25 µM

## C[n+]1c(CCCCCCCCCCc2ccc3ccccc3[n+]2C)ccc2ccccc21
[9]
  EMR: 130
[10]
  IC50: 72 µM

## C[n+]1c(CCCCCCCCCCCCc2ccc3ccccc3[n+]2C)ccc2ccccc21
[5]
  EMR: 33
[6]
  IC50: 21 µM

## [Br-].[Br-].c1ccc2c(c1)ccc[n+]2CCCCCCCCCC[n+]1cccc2ccccc21
[3]
  EMR: 15
[4]
  IC50: 21 µM

## CCCC[n+]1c(C)cc(N)c2ccccc21
[1]
  EMR: 12

## COc1cc(CCCCCCCCCCc2cc(OC)c3ccccc3[n+]2C)[n+](C)c2ccccc12
[1]
  EMR: 27
[2]
  IC50: 9.5 µM

## Cc1cc(N)c2ccccc2[n+]1CCCC#CC#CCCC[n+]1c(C)cc(N)c2ccccc21
[1]
  EMR: 2.4
[2]
  IC50: 1.6 µM

## c1ccc2c(NCCCCCCCCCCNc3c4ccccc4nc4ccccc34)c3ccccc3nc2c1
[1]
  EMR: 12.2
[2]
  IC50: 6.7 µM

## Cn1c[n+](CCCCCCCCCC[n+]2cn(C)c3ccccc32)c2ccccc21
[5]
  EMR: 77
[6]
  IC50: 16 µM

## CC[N+](CC)(CC)CCCCCCCCCC[n+]1c(C)cc(N)c2ccccc21.[I-].[I-]
[1]
  EMR: 17
[2]
  IC50: 18 µM

## Cc1cc(N)c2ccccc2[n+]1CCCCCCCCCC[n+]1c(C)cc(N)c2ccccc21.[Cl-].[Cl-] [DEQUALINIUM CHLORIDE]
[11]
  EMR: 1
[12]
  IC50: 0.74 µM

## Nc1c2c(nc3ccccc13)CCCC2 [TACRINE]
[13]
  IC50: 30 µM
